Blank lines part the entries; values can stand above or below the compound they belong to. The source made the active and inactive calls. The rule behind the calls is not given here. Square brackets hold non-standard residues; d marks the D form. Peptide text beside a SMILES is read from it. * marks the point of attachment. X1 = O=C(c1ccccc1-c1c2ccc(=O)cc-2oc2cc(O)ccc12)*; hArg = N=C(N)NCCCC[C@H](N)C(=O)O; Nle = CCCC[C@H](N)C(=O)O; Aib = CC(C)(N)C(=O)O
Key:
[1] = target: 5-hydroxytryptamine receptor 2C (Homo sapiens) (UniProt P28335); assay: Inhibition of 5HT2C receptor at 20 uM
[2] = target: Alpha-1B adrenergic receptor (Homo sapiens) (UniProt P35368); assay: Inhibition of adrenergic Alpha-1B receptor at 20 uM
[3] = target: 5-hydroxytryptamine receptor 2A (Homo sapiens, UniProt P28223); assay: Inhibition of 5HT2A receptor
[4] = target: Histamine H1 receptor (Homo sapiens) (UniProt P35367); assay: Inhibition of histamine H1 receptor at 20 uM
[5] = target: C-C chemokine receptor type 3 (Homo sapiens) (UniProt P51677); assay: Binding affinity to CCR3 at 20 uM
[6] = target: C-C chemokine receptor type 1 (Homo sapiens) (UniProt P32246); assay: Binding affinity to CCR1 at 20 uM
[7] = target: C-X-C chemokine receptor type 2 (Homo sapiens) (UniProt P25025); assay: Inhibition of CXCR2 at 20 uM
[8] = target: Parathyroid hormone/parathyroid hormone-related peptide receptor (Homo sapiens) (UniProt Q03431); assay: Antagonist activity at human PTH/PTH-related peptide receptor expressed in human SaOS2 assessed as inhibition of DPC-AJ1951-induced cAMP production; assay type: functional, cell-based; details: SAOS-2
Method in brief: (§1)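 Cells lifted with EDTA after culture in DMEM with 10% FBS and refeeding 12–24 h before assay. Resuspended in HBSS/5 mM Hepes/0.1% BSA/0.5 mM IBMX, pH 7.4, and stimulated with agonist peptide with or without antagonist. cAMP read by AlphaScreen.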

[9] = target: C-C chemokine receptor type 4 (Homo sapiens) (UniProt P51679); assay: Binding affinity to CCR4 at 20 uM
[10] = target: D(2) dopamine receptor (Homo sapiens) (UniProt P14416); assay: Inhibition of dopamine D2 receptor at 20 uM
[11] = target: C-C chemokine receptor type 5 (Homo sapiens) (UniProt P51681); assay: Binding affinity to CCR5 at 20 uM
[12] = target: Parathyroid hormone/parathyroid hormone-related peptide receptor (Homo sapiens) (UniProt Q03431); assay: Antagonist activity at human PTH/PTH-related peptide receptor expressed in human CL0153 cells assessed as inhibition of DPC-AJ1951-induced cAMP production; assay type: functional, cell-based; method in brief: as §1
[13] = target: Muscarinic acetylcholine receptor M5 (Homo sapiens) (UniProt P08912); assay: Inhibition of muscarinic M5 receptor at 20 uM
Substance-K receptor = Substance-K receptor (Homo sapiens, UniProt P21452); assay: Inhibition of neurokinin 2 receptor
[14] = target: Parathyroid hormone/parathyroid hormone-related peptide receptor (Rattus norvegicus) (UniProt P25961); assay: Antagonist activity at rat PTH/PTH-related peptide receptor expressed in rat UMR106 cells assessed as inhibition of DPC-AJ1951-induced cAMP production; assay type: functional, cell-based; method in brief: as §1
[15] = target: C-X-C chemokine receptor type 3 (Homo sapiens) (UniProt P49682); assay: Inhibition of CXCR3 at 20 uM
[16] = target: T1, Parathyroid hormone/parathyroid hormone-related peptide receptor (Homo sapiens, UniProt Q03431); assay: Antagonist activity at PTH/PTH-related peptide receptor expressed in HKRK-B28 cells assessed as inhibition of parathyroid hormone (1 to 34)-induced cAMP production; assay type: functional, cell-based; method in brief: as §1
T1 sequence (Q03431 whole entry): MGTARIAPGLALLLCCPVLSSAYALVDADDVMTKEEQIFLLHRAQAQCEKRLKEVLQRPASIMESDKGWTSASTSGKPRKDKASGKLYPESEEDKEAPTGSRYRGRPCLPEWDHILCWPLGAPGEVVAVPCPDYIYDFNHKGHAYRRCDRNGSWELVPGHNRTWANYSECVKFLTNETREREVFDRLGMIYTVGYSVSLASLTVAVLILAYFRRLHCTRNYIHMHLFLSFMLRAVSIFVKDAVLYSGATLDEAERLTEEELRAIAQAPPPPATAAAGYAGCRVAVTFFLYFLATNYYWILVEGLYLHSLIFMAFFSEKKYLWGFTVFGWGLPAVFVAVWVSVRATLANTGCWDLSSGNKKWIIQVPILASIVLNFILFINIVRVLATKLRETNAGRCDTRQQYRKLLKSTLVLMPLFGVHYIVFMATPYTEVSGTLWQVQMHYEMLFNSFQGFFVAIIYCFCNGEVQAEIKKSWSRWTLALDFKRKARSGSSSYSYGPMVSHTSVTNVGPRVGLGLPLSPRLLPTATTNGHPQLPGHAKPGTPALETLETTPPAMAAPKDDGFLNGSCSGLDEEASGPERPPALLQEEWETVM

[17] = target: Alpha-2C adrenergic receptor (Homo sapiens, UniProt P18825); assay: Inhibition of adrenergic Alpha-2C receptor
[18] = target: T1, Parathyroid hormone/parathyroid hormone-related peptide receptor; assay: Antagonist activity at PTH/PTH-related peptide receptor expressed in HKRK-B28 cells assessed as inhibition of DPC-AJ1951-induced cAMP production; assay type: functional, cell-based; method in brief: as §1
[19] = target: T1, Parathyroid hormone/parathyroid hormone-related peptide receptor; assay: Displacement of [125I]DPC-AJ1951 from PTH/PTH-related peptide receptor expressed in HKRK-B28 cells; assay type: cell-based
Method in brief: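 Whole HKRK-B28 cells plated at 30,000/well and incubated overnight at 37°C, 5% CO2. Incubated 3 h at room temperature, washed three times, bound radioactivity counted by scintillation.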

[20] = target: Alpha-2A adrenergic receptor (Homo sapiens) (UniProt P08913); assay: Inhibition of adrenergic alpha2A receptor at 20 uM
[21] = target: Alpha-1D adrenergic receptor (Homo sapiens, UniProt P25100); assay: Inhibition of adrenergic Alpha-1D receptor
[22] = target: C-C chemokine receptor type 2 (Homo sapiens) (UniProt P41597); assay: Binding affinity to CCR2 at 20 uM
[23] = target: T2, Parathyroid hormone/parathyroid hormone-related peptide receptor (Rattus norvegicus, UniProt P25961); assay: Activity at rat PTH/PTH-related peptide receptor expressed in rat UMR106 cells assessed as cAMP formation; assay type: functional, cell-based
T2 sequence (P25961 whole entry): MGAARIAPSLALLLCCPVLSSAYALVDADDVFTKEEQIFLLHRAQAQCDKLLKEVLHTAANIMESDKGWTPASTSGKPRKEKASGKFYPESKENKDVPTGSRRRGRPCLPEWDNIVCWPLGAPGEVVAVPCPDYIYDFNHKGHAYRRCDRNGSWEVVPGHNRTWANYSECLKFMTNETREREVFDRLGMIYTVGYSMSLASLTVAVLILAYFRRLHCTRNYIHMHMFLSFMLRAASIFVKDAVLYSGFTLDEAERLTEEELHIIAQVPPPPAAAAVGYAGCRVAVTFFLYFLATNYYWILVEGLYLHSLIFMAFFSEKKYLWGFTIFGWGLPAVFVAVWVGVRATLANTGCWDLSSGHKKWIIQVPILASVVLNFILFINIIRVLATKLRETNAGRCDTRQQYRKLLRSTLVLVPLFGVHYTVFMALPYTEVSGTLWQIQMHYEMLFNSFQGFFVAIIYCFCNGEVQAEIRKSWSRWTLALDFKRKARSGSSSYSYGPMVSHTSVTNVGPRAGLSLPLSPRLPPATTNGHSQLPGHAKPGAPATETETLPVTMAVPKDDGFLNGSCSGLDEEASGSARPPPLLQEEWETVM
Method in brief: (§2)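 Nonconfluent cells grown at 37°C in DMEM with 10% FBS, refed 12–24 h before assay. Rinsed with warm PBS, detached with prewarmed EDTA (37°C, 5–10 min), spun at 300 × g for 5 min. Resuspended in HBSS/5 mM Hepes/0.1% BSA/0.5 mM IBMX, pH 7.4. cAMP read by AlphaScreen.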

[24] = target: T1, Parathyroid hormone/parathyroid hormone-related peptide receptor; assay: Activity at human PTH/PTH-related peptide receptor expressed in HEK293 cells assessed as induction of luciferase activity by CRE-luciferase reporter assay; assay type: functional, cell-based
[25] = target: T1, Parathyroid hormone/parathyroid hormone-related peptide receptor; assay: Activity at human PTH/PTH-related peptide receptor expressed in SAOS2 cells assessed as cAMP formation; assay type: functional, cell-based, SAOS-2; method in brief: as §2

Sequence of C-C chemokine receptor type 2 (Homo sapiens) (P41597 whole entry, looked up): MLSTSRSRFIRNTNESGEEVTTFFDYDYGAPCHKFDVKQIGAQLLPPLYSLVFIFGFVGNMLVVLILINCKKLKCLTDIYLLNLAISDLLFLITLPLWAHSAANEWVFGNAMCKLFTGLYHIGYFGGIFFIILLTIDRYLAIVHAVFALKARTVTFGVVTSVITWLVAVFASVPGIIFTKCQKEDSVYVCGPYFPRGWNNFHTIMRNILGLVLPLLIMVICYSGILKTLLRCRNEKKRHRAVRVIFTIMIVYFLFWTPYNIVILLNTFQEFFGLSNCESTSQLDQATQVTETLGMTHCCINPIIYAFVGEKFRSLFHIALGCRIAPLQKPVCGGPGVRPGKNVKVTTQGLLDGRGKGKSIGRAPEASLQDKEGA
Sequence of C-X-C chemokine receptor type 3 (Homo sapiens) (P49682 whole entry): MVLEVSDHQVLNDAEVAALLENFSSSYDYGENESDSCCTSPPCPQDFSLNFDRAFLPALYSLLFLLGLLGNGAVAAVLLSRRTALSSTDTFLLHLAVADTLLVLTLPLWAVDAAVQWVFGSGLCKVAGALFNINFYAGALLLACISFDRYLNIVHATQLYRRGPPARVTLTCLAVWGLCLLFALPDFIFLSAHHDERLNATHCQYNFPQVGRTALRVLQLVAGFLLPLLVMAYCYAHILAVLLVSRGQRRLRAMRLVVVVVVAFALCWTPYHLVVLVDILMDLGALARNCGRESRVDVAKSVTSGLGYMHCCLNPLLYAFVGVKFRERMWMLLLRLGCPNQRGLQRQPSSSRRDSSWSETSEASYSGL
Sequence of D(2) dopamine receptor (Homo sapiens) (P14416 whole entry): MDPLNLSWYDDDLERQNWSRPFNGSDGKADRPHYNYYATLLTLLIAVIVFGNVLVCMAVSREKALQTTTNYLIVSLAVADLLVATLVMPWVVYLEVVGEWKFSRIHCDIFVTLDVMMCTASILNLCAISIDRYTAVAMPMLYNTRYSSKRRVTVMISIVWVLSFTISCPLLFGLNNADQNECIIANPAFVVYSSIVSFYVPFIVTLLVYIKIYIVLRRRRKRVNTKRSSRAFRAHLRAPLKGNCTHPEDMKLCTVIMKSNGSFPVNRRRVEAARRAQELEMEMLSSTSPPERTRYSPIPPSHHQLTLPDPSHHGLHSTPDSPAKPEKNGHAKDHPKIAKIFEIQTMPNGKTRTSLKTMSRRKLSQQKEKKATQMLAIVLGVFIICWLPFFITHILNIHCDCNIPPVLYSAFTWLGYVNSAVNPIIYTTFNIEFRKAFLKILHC
Sequence of Alpha-1B adrenergic receptor (Homo sapiens) (P35368 whole entry): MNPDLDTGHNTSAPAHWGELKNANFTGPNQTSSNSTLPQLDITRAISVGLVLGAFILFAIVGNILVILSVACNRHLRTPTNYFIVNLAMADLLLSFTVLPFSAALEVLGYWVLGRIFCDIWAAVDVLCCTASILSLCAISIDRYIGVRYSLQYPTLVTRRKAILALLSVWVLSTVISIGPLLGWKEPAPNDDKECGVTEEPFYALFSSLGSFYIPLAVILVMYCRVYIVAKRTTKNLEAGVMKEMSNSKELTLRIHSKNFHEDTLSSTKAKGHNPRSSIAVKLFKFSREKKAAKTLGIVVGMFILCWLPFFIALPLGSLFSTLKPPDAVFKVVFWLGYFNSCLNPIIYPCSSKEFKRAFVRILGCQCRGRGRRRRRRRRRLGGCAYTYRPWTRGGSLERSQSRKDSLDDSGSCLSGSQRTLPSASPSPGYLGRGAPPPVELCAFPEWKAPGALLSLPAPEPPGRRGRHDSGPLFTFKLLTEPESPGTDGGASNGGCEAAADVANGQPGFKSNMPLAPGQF
Sequence of C-C chemokine receptor type 3 (Homo sapiens) (P51677 whole entry): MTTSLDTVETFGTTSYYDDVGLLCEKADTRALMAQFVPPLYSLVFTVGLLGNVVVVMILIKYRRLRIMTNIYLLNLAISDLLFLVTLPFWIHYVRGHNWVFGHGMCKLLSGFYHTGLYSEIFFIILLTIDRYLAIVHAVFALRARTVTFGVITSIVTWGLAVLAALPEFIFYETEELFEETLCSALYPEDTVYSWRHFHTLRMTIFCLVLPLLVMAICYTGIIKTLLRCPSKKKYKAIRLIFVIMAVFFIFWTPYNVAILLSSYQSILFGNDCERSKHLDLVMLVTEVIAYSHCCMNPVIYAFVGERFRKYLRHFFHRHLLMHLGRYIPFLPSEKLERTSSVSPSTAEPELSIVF
Sequence of Histamine H1 receptor (Homo sapiens) (P35367 whole entry): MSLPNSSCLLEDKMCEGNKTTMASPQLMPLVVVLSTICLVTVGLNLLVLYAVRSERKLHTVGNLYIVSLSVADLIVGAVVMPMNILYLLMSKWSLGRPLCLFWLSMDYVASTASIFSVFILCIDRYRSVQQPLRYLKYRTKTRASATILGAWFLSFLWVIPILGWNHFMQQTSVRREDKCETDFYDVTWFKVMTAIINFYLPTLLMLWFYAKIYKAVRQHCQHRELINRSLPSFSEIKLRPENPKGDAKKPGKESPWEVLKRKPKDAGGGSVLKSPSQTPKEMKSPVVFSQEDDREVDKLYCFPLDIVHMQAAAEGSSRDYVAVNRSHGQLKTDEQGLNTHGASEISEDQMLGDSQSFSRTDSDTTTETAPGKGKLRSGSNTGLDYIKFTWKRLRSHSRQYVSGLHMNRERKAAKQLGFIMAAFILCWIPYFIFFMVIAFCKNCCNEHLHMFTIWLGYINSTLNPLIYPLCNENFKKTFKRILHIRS
Sequence of 5-hydroxytryptamine receptor 2C (Homo sapiens) (P28335 whole entry): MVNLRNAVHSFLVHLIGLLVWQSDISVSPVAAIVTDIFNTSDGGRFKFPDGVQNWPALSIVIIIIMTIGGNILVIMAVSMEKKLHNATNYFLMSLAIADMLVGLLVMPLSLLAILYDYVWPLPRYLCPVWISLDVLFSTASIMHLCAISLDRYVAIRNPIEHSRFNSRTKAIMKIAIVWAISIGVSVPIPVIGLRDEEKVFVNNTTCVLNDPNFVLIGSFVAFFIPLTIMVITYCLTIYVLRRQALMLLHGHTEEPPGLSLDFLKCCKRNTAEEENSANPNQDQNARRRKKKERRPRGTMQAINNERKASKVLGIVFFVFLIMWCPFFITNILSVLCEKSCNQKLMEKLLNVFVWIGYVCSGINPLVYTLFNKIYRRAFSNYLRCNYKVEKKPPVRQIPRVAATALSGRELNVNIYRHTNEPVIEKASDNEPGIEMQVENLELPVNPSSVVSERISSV
Sequence of Muscarinic acetylcholine receptor M5 (Homo sapiens) (P08912 whole entry): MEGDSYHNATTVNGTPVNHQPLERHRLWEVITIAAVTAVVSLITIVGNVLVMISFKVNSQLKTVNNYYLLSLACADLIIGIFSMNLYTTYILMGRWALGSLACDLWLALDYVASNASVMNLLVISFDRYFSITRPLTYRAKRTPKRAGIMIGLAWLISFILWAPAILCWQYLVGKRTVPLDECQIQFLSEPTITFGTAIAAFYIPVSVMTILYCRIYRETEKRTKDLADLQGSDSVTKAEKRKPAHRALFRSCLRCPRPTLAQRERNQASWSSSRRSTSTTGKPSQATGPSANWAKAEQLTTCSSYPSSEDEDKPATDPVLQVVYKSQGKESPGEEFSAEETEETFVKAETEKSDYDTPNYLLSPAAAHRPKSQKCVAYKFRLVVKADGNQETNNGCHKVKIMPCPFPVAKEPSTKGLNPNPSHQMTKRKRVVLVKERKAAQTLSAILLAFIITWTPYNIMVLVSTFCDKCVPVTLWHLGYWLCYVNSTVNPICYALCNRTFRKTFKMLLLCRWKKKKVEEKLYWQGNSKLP
Sequence of C-C chemokine receptor type 4 (Homo sapiens) (P51679 whole entry): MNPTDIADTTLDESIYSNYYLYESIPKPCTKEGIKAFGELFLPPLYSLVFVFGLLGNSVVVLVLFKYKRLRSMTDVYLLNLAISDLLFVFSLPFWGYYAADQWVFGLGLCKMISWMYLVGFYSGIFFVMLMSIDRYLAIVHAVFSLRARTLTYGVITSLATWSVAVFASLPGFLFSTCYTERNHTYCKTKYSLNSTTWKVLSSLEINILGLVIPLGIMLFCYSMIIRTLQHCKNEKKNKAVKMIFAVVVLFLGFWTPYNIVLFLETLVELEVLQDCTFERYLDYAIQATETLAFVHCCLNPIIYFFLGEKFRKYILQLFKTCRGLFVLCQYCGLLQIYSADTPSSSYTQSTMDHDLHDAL
Sequence of Alpha-1D adrenergic receptor (P25100 whole entry): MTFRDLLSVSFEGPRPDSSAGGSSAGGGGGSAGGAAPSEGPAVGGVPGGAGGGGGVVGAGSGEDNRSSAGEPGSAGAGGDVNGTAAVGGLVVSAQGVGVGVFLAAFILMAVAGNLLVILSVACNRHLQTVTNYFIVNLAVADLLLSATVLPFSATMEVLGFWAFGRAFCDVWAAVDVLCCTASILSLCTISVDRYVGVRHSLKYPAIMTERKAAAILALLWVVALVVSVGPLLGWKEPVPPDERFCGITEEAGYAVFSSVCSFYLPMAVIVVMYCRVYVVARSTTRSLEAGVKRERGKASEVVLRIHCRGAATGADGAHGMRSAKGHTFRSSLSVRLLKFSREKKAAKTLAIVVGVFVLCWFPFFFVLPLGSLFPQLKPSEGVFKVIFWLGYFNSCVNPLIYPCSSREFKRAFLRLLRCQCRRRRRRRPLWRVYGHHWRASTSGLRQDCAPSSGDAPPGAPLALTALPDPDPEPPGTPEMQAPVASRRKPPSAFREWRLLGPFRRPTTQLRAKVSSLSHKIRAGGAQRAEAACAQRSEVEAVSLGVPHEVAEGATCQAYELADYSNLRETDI
Sequence of C-X-C chemokine receptor type 2 (Homo sapiens) (P25025 whole entry): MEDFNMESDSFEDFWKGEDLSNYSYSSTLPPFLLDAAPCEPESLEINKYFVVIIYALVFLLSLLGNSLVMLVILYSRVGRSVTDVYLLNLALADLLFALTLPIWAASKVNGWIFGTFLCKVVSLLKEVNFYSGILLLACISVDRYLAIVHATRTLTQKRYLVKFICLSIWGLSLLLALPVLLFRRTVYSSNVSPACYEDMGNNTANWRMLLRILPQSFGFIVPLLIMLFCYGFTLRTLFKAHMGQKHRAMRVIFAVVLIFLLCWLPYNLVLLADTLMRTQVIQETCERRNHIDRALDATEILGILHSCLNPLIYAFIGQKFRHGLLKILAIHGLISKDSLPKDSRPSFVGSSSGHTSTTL

SMILES: CC[C@H](C)[C@H](NC(=O)[C@H](CCC(=O)O)NC(=O)[C@H](C)NC(=O)[C@@H](NC(=O)[C@H](C)N)C(C)C)C(=O)N[C@@H](CCC(N)=O)C(=O)N[C@@H](CC(C)C)C(=O)N[C@@H](CCSC)C(=O)N[C@@H](Cc1cnc[nH]1)C(=O)N[C@@H](CCC(N)=O)C(=O)N[C@@H](CCCCNC(=N)N)C(=O)N[C@@H](C)C(=O)N[C@@H](CCCCN)C(=O)N[C@@H](Cc1c[nH]c2ccccc12)C(=O)N[C@@H](CCCCNC(=O)c1ccccc1-c1c2ccc(=O)cc-2oc2cc(O)ccc12)C(N)=O (H-AVAEIQLMHQ[hArg]AKWK(X1)-NH2)
EC50 [23]: 251 nM
EC50 [24]: 53 nM
IC50 [19]: 10100 nM
EC50 [25]: 1000 nM

SMILES: CCCC[C@H](NC(=O)[C@H](CC(C)C)NC(=O)[C@H](CCC(N)=O)NC(=O)[C@@H](NC(=O)[C@H](CCC(=O)O)NC(=O)C(C)(C)NC(=O)[C@@H](NC(=O)C(C)(C)N)C(C)C)[C@@H](C)CC)C(=O)N[C@@H](Cc1cnc[nH]1)C(=O)N[C@@H](CCC(N)=O)C(=O)N[C@@H](CCCN=C(N)N)C(=O)N[C@@H](C)C(=O)N[C@@H](CCCCN)C(=O)N[C@@H](Cc1ccc(O)cc1)C(=O)N[C@@H](CCCCNC(=O)c1ccccc1-c1c2ccc(=O)cc-2oc2cc(O)ccc12)C(N)=O (H-[Aib]V[Aib]EIQL[Nle]HQRAKYK(X1)-NH2)
EC50 [24]: 1.1 nM
IC50 [19]: 98.2 nM
EC50 [25]: 20 nM

The remaining compounds from weak to strong by IC50 [19], led by results:

EC50 [23]: 155 nM
EC50 [24]: 32 nM
IC50 [19]: 10500 nM
EC50 [25]: 800 nM
SMILES: CC[C@H](C)[C@H](NC(=O)[C@H](CCC(=O)O)NC(=O)[C@H](C)NC(=O)[C@@H](NC(=O)[C@H](C)N)C(C)C)C(=O)N[C@@H](CCC(N)=O)C(=O)N[C@@H](CC(C)C)C(=O)N[C@@H](CCSC)C(=O)N[C@@H](Cc1cnc[nH]1)C(=O)N[C@@H](CCC(N)=O)C(=O)N[C@@H](CCCCN=C(N)N)C(=O)N[C@@H](C)C(=O)N[C@@H](CCCCN)C(=O)N[C@@H](Cc1c[nH]c2ccccc12)C(N)=O (H-AVAEIQLMHQ[hArg]AKW-NH2)

EC50 [23]: 129 nM
EC50 [24]: 26 nM
IC50 [19]: 2190 nM
EC50 [25]: 1460 nM
SMILES: CCCC[C@H](NC(=O)[C@H](CC(C)C)NC(=O)[C@H](CCC(N)=O)NC(=O)[C@@H](NC(=O)[C@H](CCC(=O)O)NC(=O)[C@H](C)NC(=O)[C@@H](NC(=O)[C@H](C)N)C(C)C)[C@@H](C)CC)C(=O)N[C@@H](Cc1cnc[nH]1)C(=O)N[C@@H](CCC(N)=O)C(=O)N[C@@H](CCCCNC(=N)N)C(=O)N[C@@H](C)C(=O)N[C@@H](CCCCN)C(=O)N[C@@H](Cc1c[nH]c2ccccc12)C(=O)N[C@@H](Cc1ccc(O)cc1)C(N)=O (H-AVAEIQL[Nle]HQ[hArg]AKWY-NH2)

Activity [1]: inactive
Activity [2]: inactive
IC50 [3]: 15000 nM
Activity [4]: inactive
Activity [5]: inactive
Activity [6]: inactive
Activity [7]: inactive
Activity [8]: Active
Activity [9]: inactive
Activity [10]: inactive
Activity [11]: inactive
Activity [12]: Active
Activity [13]: inactive
IC50 (Substance-K receptor): 28000 nM
Activity [14]: Active
Activity [15]: inactive
IC50 [16]: 68000 nM
IC50 [17]: 10400 nM
IC50 [18]: 5780 nM
IC50 [19]: 990 nM
Activity [20]: inactive
IC50 [21]: 13800 nM
Activity [22]: inactive
SMILES: CC[C@@H]1O[C@](/C=C/C2CC2)(C(F)(F)F)c2c(ccc(F)c2F)NC1=O

— ChEMBL document CHEMBL1156459, “Discovery of a small molecule antagonist of the parathyroid hormone receptor by using an N-terminal parathyroid hormone peptide probe” (Proc Natl Acad Sci U S A, 2007)
